Measured values from the M2OR odorant receptor database.

What was measured:
Conditions in all cases: stereoisomer not certain
[1] = target: T1, OR1A1 (Homo sapiens) (UniProt Q9P1Q5)
T1 sequence (whole entry): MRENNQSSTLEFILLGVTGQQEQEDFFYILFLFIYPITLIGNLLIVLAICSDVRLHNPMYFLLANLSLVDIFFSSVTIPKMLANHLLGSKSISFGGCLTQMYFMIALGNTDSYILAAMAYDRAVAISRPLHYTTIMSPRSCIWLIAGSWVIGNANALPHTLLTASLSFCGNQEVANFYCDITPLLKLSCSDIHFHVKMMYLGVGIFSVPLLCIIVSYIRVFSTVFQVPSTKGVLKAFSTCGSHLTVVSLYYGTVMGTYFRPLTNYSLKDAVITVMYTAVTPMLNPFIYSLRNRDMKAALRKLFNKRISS
Procedure, shortened: (§1)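 Each entry records the cell line, G-protein, co-transfected protein and tags used. Methods varied with the source, often transient luciferase assays in mammalian cell lines. A receptor–molecule pair is called responsive (active) if the original authors judged its signal statistically different from baseline and non-responsive (inactive) otherwise.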

[2] = target: OR13A1 (Homo sapiens) (UniProt Q8NGR1)
Procedure, shortened: as §1

[3] = target: OR13C2 (Homo sapiens) (UniProt Q8NGS9)
Chain of OR13C2 (Homo sapiens) (Q8NGS9 whole entry): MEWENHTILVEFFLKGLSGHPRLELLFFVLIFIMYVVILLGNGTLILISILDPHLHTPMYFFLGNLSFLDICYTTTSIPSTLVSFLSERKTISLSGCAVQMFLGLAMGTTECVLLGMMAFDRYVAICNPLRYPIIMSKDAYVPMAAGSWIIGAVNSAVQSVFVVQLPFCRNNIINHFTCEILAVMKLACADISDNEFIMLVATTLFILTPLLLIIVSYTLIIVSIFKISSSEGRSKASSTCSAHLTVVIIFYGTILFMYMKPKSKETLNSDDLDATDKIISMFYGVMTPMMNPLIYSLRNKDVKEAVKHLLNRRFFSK
Procedure, shortened: as §1

[4] = target: OR13C3 (Homo sapiens) (UniProt Q8NGS6)
Chain of OR13C3 (Homo sapiens) (Q8NGS6 whole entry): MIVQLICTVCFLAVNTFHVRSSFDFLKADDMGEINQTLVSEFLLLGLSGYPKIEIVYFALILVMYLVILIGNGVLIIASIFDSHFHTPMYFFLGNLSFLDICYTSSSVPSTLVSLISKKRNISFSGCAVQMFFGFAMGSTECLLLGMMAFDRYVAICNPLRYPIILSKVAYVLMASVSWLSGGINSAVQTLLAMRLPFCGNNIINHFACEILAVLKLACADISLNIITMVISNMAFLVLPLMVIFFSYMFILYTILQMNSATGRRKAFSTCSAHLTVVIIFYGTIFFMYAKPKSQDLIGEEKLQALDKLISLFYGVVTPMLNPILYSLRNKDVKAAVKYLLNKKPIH
Procedure, shortened: as §1

[5] = target: OR13C4 (Homo sapiens) (UniProt Q8NGS5)
Chain of OR13C4 (Homo sapiens) (Q8NGS5 whole entry): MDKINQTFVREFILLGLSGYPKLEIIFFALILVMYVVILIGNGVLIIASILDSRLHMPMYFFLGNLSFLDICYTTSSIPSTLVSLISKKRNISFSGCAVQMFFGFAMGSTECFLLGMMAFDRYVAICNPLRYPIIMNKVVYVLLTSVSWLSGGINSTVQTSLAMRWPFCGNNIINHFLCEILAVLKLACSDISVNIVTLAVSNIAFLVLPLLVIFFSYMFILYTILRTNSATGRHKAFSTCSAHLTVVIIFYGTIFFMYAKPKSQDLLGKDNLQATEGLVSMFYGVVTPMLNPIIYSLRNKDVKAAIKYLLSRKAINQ
Procedure, shortened: as §1

[6] = target: OR13C5 (Homo sapiens) (UniProt Q8NGS8)
Chain of OR13C5 (Homo sapiens) (Q8NGS8 whole entry): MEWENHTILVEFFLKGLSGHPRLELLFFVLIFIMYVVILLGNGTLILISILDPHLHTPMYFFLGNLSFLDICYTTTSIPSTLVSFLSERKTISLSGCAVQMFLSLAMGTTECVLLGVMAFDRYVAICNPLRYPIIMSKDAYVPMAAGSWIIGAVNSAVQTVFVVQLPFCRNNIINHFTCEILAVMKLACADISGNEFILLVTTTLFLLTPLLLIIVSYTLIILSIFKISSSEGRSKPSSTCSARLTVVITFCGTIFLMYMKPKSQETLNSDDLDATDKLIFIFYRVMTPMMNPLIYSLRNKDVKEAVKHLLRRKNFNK
Procedure, shortened: as §1

[7] = target: OR13C8 (Homo sapiens) (UniProt Q8NGS7)
Chain of OR13C8 (Homo sapiens) (Q8NGS7 whole entry): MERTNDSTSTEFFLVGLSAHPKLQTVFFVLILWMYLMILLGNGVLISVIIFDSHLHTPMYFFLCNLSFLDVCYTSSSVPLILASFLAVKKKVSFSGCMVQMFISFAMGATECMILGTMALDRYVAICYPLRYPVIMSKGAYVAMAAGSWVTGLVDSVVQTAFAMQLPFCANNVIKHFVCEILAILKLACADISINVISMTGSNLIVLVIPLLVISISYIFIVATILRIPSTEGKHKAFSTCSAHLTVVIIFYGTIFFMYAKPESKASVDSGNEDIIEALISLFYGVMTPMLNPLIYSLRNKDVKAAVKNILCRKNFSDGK
Procedure, shortened: as §1

[8] = target: OR13C9 (Homo sapiens) (UniProt Q8NGT0)
Chain of OR13C9 (Homo sapiens) (Q8NGT0 whole entry): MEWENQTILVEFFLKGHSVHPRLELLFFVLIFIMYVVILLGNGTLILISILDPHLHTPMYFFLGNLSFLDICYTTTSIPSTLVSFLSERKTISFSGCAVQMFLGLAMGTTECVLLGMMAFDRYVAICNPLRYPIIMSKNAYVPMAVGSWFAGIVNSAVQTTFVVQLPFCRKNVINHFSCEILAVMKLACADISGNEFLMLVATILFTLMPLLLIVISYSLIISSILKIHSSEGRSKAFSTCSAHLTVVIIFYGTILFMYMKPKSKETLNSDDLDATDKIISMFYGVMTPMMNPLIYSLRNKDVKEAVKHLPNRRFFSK
Procedure, shortened: as §1

[9] = target: OR13D1 (Homo sapiens) (UniProt Q8NGV5)
Chain of OR13D1 (Homo sapiens) (Q8NGV5 whole entry): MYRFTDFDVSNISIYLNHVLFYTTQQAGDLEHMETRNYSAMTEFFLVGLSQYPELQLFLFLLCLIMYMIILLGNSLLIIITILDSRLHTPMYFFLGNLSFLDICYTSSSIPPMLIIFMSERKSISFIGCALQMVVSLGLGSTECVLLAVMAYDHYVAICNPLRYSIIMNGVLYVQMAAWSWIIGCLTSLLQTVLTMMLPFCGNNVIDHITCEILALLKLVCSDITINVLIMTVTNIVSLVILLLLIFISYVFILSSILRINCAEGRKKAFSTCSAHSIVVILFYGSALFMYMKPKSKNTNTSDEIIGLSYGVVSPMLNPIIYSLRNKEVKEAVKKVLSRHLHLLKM
Procedure, shortened: as §1

[10] = target: OR13F1 (Homo sapiens) (UniProt Q8NGS4)
Chain of OR13F1 (Homo sapiens) (Q8NGS4 whole entry): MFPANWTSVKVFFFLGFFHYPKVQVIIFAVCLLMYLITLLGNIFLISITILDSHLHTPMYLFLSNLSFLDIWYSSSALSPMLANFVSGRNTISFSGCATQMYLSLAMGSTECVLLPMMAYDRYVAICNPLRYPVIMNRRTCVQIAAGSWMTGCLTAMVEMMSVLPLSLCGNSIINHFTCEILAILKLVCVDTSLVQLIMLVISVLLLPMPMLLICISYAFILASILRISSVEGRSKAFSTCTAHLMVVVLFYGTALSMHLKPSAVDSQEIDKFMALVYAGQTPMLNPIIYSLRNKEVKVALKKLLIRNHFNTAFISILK
Procedure, shortened: as §1

[11] = target: OR13G1 (Homo sapiens) (UniProt Q8NGZ3)
Chain of OR13G1 (Homo sapiens) (Q8NGZ3 whole entry): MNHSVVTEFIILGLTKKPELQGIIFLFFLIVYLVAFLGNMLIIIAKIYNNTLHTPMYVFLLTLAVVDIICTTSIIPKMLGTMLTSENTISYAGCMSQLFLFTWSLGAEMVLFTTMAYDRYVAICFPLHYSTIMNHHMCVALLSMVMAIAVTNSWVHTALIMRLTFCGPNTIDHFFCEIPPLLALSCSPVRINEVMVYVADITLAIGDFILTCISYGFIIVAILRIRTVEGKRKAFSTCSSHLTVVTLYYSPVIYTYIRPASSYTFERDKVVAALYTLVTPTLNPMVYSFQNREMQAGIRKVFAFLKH
Procedure, shortened: as §1

[12] = target: OR13H1 (Homo sapiens) (UniProt Q8NG92)
Chain of OR13H1 (Homo sapiens) (Q8NG92 whole entry): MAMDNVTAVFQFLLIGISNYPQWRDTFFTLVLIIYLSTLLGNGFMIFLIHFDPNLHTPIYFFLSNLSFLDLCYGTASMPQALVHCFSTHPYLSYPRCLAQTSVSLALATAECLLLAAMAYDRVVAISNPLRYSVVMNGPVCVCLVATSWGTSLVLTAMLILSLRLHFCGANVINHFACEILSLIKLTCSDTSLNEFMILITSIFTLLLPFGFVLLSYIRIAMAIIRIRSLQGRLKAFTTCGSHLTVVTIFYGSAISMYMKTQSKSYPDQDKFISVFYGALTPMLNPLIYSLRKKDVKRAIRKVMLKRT
Procedure, shortened: as §1

[13] = target: OR13J1 (Homo sapiens) (UniProt Q8NGT2)
Chain of OR13J1 (Homo sapiens) (Q8NGT2 whole entry): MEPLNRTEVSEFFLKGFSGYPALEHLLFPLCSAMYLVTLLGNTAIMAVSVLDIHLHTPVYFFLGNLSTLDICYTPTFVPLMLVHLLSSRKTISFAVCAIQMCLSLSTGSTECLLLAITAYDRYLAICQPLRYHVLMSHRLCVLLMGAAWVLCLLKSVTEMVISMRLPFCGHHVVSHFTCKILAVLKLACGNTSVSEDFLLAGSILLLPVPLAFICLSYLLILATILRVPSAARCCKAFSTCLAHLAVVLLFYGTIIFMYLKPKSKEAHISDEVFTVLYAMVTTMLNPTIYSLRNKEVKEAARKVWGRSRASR
Procedure, shortened: as §1

[14] = target: OR14A16 (Homo sapiens) (UniProt Q8NHC5)
Chain of OR14A16 (Homo sapiens) (Q8NHC5 whole entry): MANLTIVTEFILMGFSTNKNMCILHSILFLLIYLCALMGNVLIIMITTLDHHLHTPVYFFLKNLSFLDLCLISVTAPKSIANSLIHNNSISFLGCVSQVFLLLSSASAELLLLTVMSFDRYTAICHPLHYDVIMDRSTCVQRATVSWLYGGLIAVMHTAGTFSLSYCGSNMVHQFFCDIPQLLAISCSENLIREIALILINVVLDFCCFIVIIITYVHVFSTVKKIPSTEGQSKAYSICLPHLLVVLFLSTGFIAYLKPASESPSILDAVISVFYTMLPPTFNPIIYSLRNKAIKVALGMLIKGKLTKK
Procedure, shortened: as §1

[15] = target: OR14A2 (Homo sapiens) (UniProt Q96R54)
Chain of OR14A2 (Homo sapiens) (Q96R54 whole entry): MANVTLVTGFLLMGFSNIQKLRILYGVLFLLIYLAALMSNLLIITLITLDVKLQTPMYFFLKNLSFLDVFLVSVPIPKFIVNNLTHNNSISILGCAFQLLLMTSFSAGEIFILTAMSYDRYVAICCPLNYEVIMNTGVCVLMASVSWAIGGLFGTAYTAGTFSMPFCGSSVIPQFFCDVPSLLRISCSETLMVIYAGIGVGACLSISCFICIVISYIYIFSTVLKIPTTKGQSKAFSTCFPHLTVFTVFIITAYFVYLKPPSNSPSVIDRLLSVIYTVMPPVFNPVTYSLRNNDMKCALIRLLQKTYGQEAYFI
Procedure, shortened: as §1

[16] = target: OR14C36 (Homo sapiens) (UniProt Q8NHC7)
Procedure, shortened: as §1

[17] = target: OR14I1 (Homo sapiens) (UniProt A6ND48)
Chain of OR14I1 (Homo sapiens) (A6ND48 whole entry): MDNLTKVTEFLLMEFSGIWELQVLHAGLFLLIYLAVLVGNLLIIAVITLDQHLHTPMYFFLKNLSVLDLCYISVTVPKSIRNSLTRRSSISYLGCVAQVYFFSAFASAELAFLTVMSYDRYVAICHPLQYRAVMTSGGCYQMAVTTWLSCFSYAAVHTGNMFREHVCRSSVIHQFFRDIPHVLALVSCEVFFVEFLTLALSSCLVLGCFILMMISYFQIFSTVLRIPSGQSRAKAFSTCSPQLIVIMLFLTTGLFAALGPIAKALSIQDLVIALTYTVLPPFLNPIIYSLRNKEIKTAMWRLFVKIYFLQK
Procedure, shortened: as §1

[18] = target: OR14J1 (Homo sapiens) (UniProt Q9UGF5)
Chain of OR14J1 (Homo sapiens) (Q9UGF5 whole entry): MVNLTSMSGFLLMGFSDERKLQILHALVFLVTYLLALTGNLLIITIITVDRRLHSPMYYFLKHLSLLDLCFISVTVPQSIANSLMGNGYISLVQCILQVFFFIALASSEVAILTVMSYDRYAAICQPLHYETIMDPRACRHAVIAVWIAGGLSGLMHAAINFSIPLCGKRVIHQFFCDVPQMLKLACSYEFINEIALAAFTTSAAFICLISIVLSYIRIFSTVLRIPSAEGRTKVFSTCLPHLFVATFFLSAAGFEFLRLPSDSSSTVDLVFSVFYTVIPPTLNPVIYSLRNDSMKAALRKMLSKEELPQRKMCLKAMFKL
Procedure, shortened: as §1

[19] = target: OR14K1 (Homo sapiens) (UniProt Q8NGZ2)
Procedure, shortened: as §1

[20] = target: OR13C7 (Homo sapiens) (UniProt P0DN81)
Procedure, shortened: as §1

SMILES: CCCCCCC(Br)C(=O)O (stereo not drawn)
- odorant receptor agonist call [1]: inactive

SMILES: C=CCOC(=O)Cc1ccccc1
- odorant receptor agonist call [2]: inactive
- odorant receptor agonist call [3]: inactive
- odorant receptor agonist call [4]: inactive
- odorant receptor agonist call [5]: inactive
- odorant receptor agonist call [6]: inactive
- odorant receptor agonist call [7]: inactive
- odorant receptor agonist call [8]: inactive
- odorant receptor agonist call [9]: inactive
- odorant receptor agonist call [10]: inactive
- odorant receptor agonist call [11]: inactive
- odorant receptor agonist call [12]: inactive
- odorant receptor agonist call [13]: inactive
- odorant receptor agonist call [14]: inactive
- odorant receptor agonist call [15]: inactive
- odorant receptor agonist call [16]: inactive
- odorant receptor agonist call [17]: inactive
- odorant receptor agonist call [18]: inactive
- odorant receptor agonist call [19]: inactive
- odorant receptor agonist call [1]: active

SMILES: CCC(Br)C(=O)O (stereo not drawn)
- odorant receptor agonist call [1]: inactive

SMILES: C=CCc1ccccc1
- odorant receptor agonist call [1]: inactive

SMILES: CCOC(=O)Cc1ccccc1
- odorant receptor agonist call [1]: active

SMILES: CCCCC(Br)C(=O)O (stereo not drawn)
- odorant receptor agonist call [1]: inactive

SMILES: O=C([O-])Cc1ccccc1
- odorant receptor agonist call [1]: inactive

SMILES: CCC1CCC(=O)O1 (stereo not drawn)
- odorant receptor agonist call [1]: inactive

SMILES: Cc1c([N+](=O)[O-])c(C)c([N+](=O)[O-])c(C(C)(C)C)c1[N+](=O)[O-]
- odorant receptor agonist call [2]: inactive
- odorant receptor agonist call [3]: inactive
- odorant receptor agonist call [4]: inactive
- odorant receptor agonist call [5]: inactive
- odorant receptor agonist call [6]: inactive
- odorant receptor agonist call [20]: inactive
- odorant receptor agonist call [7]: inactive
- odorant receptor agonist call [8]: inactive
- odorant receptor agonist call [9]: inactive
- odorant receptor agonist call [10]: inactive
- odorant receptor agonist call [11]: inactive
- odorant receptor agonist call [12]: inactive
- odorant receptor agonist call [13]: inactive
- odorant receptor agonist call [14]: inactive
- odorant receptor agonist call [15]: inactive
- odorant receptor agonist call [16]: inactive
- odorant receptor agonist call [17]: inactive
- odorant receptor agonist call [18]: inactive
- odorant receptor agonist call [19]: inactive
- odorant receptor agonist call [1]: active

SMILES: Cc1ccccc1O
- odorant receptor agonist call [1]: inactive

SMILES: C=CCc1ccc(OC)cc1
- odorant receptor agonist call [1]: active

SMILES: COc1ccc(C=O)cc1
- odorant receptor agonist call [1]: inactive

SMILES: C=CCSSCC=C
- odorant receptor agonist call [1]: inactive

SMILES: Cc1ccc(O)c(C)c1
- odorant receptor agonist call [1]: inactive

SMILES: ClC=CCl
- odorant receptor agonist call [1]: inactive

SMILES: O=c1cc(O)c2ccccc2o1
- odorant receptor agonist call [1]: inactive

SMILES: CC(C=O)Cc1ccc2c(c1)OCO2 (stereo not drawn)
- odorant receptor agonist call [1]: active

SMILES: CCCC(Br)C(=O)O (stereo not drawn)
- odorant receptor agonist call [1]: inactive

SMILES: SCc1ccco1
- odorant receptor agonist call [1]: inactive

SMILES: CSSC
- odorant receptor agonist call [1]: inactive

SMILES: O=C(O)Cc1ccccc1
- odorant receptor agonist call [1]: inactive
